Not all results are given here.
Apaf1 activ: activators of human Apaf-1 apoptosome | Apaf-1 apoptosome caspase-3 activation, DEVD-Rh110 fluorescence; active compounds read low | 330,000 tested, 0.31% active | AID 489031 | O14727 | activity change, negative = activation, % at 20 µM;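 active means activity change at or below -40% at 20 µM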
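System: Reconstituted apoptosome of Apaf-1, cytochrome c, caspase-9, procaspase-3 | Reagent: dATP, cytochrome c, and (Z-DEVD)2-Rh110 caspase-3 substrate | Times: 30 min compound preincubation and 50 min reaction, both room temperature | Detection: Caspase-3-released Rh110 fluorescence, 540 nm emission, 480 nm excitation | Measure: Caspase-3 activity via Apaf-1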
Rh110 act interf: counter-screen for Apaf-1 activators: fluorescence interference; shares compounds with Apaf1 activ; Rh110 fluorescence interference, quenched caspase reaction, Ex480/Em540; fluorescence interference (activity change), % at 20 µM, hits read low; 980 tested, under 10 active; AID 504616;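 active means mean activity change at or below -40% when tested at 20 µM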
Apaf-1 act conf2: Apaf-1 (human) activation, single-dose confirmed; shares compounds with Apaf1 activ; AID 504617; reconstituted apoptosome caspase-3 activity, DEVD-Rh110 fluorescence; active compounds read low; 980 tested, 5% active; activity change, negative = activation, % at 20 µM;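 active means mean activity change at or below -40%, meaning activation of 40% or more, at 20 µM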
* marks the source's active call; other numbers are inactive results; x = no result given.

SMILES	Apaf1 activ	Rh110 act interf	Apaf-1 act conf2
C[C@@H](CSc1ccc(Br)cc1)CN1CC[C@H](NC(=O)OCc2ccccc2)CCC1=O	40	x	x
CC1(C)CC(=O)C(C=Nc2ccc(O)c(N=CC3=C(O)CC(C)(C)CC3=O)c2)=C(O)C1	47	x	x
COc1ccc(CNCC(O)(c2ccc(Cl)cc2)c2ccc(Cl)cc2)cc1OC	42	x	x
O=C(Cn1nnc(-c2ccccc2)n1)N/N=C/c1cc([N+](=O)[O-])ccc1O	-57*	-1	21
O=C(O)c1cc([N+](=O)[O-])ccc1NCCc1ccccc1	-97*	-2	18
COc1ccc(C(CNC(=O)c2cccc(NS(=O)(=O)c3ccc(C)c(F)c3)c2)N(C)C)cc1 (stereo not drawn)	52	x	x
CC(=O)N1CCc2c(sc(NC(=O)c3cccc(N4C(=O)CCC4=O)c3)c2C(N)=O)C1	57	x	x
C=CCn1c(SCC(=O)NCCc2ccccc2)nnc1C1CC1	42	x	x
Cc1ccc(C=Nc2ccccc2C(=O)Nc2ccccc2)cc1	-464*	5	8
N#Cc1c2c(c(-n3cnc4ccccc43)n3c1nc1ccccc13)CCC2	45	x	x
CCC12CCCN3CCc4c(n(c5ccccc45)C(O)(C(=O)OC)C1)C32 (stereo not drawn)	41	x	x
Cc1ccc(C(=O)N/C(=C\c2ccc(-c3ccccc3[N+](=O)[O-])o2)C(=O)NCCCN(C)C)cc1	56	x	x
O=C(c1ccco1)N1CCN(C(c2ccccc2)c2nnnn2Cc2cccs2)CC1 (stereo not drawn)	-107*	9	16
CCOC(=O)c1sc2nc3c(SCC(=O)O)cc(C(=O)c4ccccc4O)cn3c(=O)c2c1C	-189*	6	-24
COC(=O)CCC(=O)OC1(C)C(=O)C2=CN(CCCOC(C)C)C(c3ccc(OC)cc3)=CC2=C(Br)C1=O (stereo not drawn)	79	x	x
CC1=NN(c2cccc(Cl)c2)C(=O)C1	75	x	x

Bioassay records deposited in PubChem by Sanford-Burnham Center for Chemical Genomics.
